Screening results as filed in PubChem BioAssay.
Shown is part of a subset that was picked to be rich in hits.
CD11b adhes enh = increases human CD11b/CD18 adhesion to fibrinogen; activation, % at 10 µM; K562 CD11b/CD18 adhesion to fibrinogen, ATPlite luminescence; 93,000 tested, 0.07% active; P05107+P11215;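 active means 10 µM primary screen giving 50% or more activity, confirmed by 40% or more on retest at that dose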
Target sequence (P05107 whole entry, looked up, other chains not shown): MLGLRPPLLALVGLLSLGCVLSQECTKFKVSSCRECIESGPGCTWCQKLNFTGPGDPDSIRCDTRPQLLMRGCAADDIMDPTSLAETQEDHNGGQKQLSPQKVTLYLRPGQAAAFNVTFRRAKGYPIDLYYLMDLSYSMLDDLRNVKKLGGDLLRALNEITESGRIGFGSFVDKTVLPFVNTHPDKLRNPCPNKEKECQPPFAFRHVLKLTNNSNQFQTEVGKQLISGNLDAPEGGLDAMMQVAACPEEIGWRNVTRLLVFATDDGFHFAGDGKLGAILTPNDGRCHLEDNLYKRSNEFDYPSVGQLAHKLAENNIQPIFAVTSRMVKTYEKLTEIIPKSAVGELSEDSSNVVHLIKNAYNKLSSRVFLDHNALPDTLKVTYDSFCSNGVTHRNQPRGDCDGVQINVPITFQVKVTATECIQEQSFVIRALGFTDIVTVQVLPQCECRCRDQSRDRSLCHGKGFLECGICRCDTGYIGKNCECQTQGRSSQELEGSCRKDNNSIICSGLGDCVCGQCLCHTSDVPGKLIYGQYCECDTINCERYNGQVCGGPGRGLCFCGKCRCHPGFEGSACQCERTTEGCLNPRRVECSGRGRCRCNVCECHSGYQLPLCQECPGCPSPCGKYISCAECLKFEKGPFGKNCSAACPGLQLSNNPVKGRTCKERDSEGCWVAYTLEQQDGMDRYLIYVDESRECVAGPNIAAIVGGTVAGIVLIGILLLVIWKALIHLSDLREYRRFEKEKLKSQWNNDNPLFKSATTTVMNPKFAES
Mac1 fbg inh = inhibitors of human CD11b/CD18 binding to fibrinogen. P05107+P11215. K562 CD11b/CD18 adhesion to fibrinogen, ATPlite luminescence; Mn2+ added to activate the integrin. inhibition, % at 10 µM. 93,000 tested, 0.54% active. AID 1497;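 active means primary inhibition of 50% or more at 10 µM, then 40% or more on retest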
Phagocytosis inh = blocks phagocytosis by macrophages; J774A.1 macrophage IgG-bead phagocytosis, imaging; inhibition, % at 5 µM; 110,000 tested, 0.07% active; AID 1029;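 active means inhibition above the mean of the plate negative controls plus 5 SD, cut at about 13% in these data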;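 further: phagocytic index as fraction of beads internalized from green versus red external bead signal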
Ecoli WT expand = blocks growth of wild type E. coli BW25113; OD600 absorbance; growth inhibition, % at 100 µM; 98,000 tested, 0.15% active; AID 710;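 active means growth inhibition above about 50% at one test dose, limit read from the data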;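 further: growth measured after 20 h incubation at 37 °C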
tolC growth inh = blocks growth of E. coli BW25113 tolC mutant | growth inhibition, % at 10 µM (by protocol) | 65,000 tested, 2.2% active | OD615;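 active means growth inhibition at or above a cutoff equal to the mean over every tested compound plus 3 SD, cut at about 60% in these data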;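 further: growth measured after 20 h incubation at 37 °C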
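Test system: E. coli BW25113 ΔtolC::kan bacteria; incubation: 37 °C, 20 h exposure; medium: LB broth supplemented with 50 µg/mL kanamycin; read-out basis: percent growth inhibition; signal: A615 absorbance measurement; compound: 10 µM final, single dose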
Numbers stand for hits; – = inactive; · = not tested or not shown.

SMILES	CD11b adhes enh	Mac1 fbg inh	Phagocytosis inh	Ecoli WT expand	tolC growth inh
CC(=O)c1c(C)[nH]c(C(=O)OCC(=O)Nc2ccc(Cl)cc2[N+](=O)[O-])c1C	–	–	–	·	·
CC(C)(C)NC(=O)CCN(/N=C/c1ccc([N+](=O)[O-])o1)C1=NS(=O)(=O)c2ccccc21	·	·	–	·	·
CC(C)c1ccc(-c2nnn(Cc3nc4ccccc4s3)n2)cc1	–	–	–	–	80
O=C(CSc1nnc(-c2cccs2)o1)Nc1cccc(S(=O)(=O)N2CCCCC2)c1	·	·	–	·	·
CCOc1cc(-c2c(C#N)c(=O)[nH]c3c2c(C)nn3-c2ccc(F)cc2)ccc1O	–	–	–	–	97
CCCN(CCC)C(=O)CSc1nc2ccccc2c(=O)n1C1CCCC1	–	–	–	–	77
COC(=O)c1ccc2c(c1)C(C)(C)C(/C=C/c1ccc(OC)c(OC)c1OC)=[N+]2C	–	107.4	–	–	·
Cc1ccc(S(=O)(=O)CC2CSc3nc4ccccc4n32)cc1 (centres undefined)	–	92.8	–	–	·
N#Cc1nc(Cc2cccc3ccccc23)oc1NCCCn1ccnc1	–	–	–	–	60.9
COc1ccc(NC(=O)C2CCN(c3cc(C)nc(-c4ccccc4)n3)CC2)cc1	–	–	·	–	–
Cc1ccc(-c2cc(C(F)F)n3ncc(C(=O)Nc4c(C)nn(Cc5c(Cl)cccc5Cl)c4C)c3n2)cc1	116.1	–	–	–	·
CCc1ccc(NC(=O)C(=O)NNC(=O)COc2cccc(OC)c2)cc1	·	·	–	·	·
CCc1cc2c(=O)n(Cc3ccco3)c(SCc3c(C)noc3C)nc2s1	·	·	–	–	65
O=C(Nc1ccc(Cn2cccn2)cc1)c1ccc(COc2ccc(Br)cc2)cc1	52	–	·	–	·
O=c1oc2ccccc2cc1N1CCOCC1	·	·	–	·	·
CCCN(CCC)CCCNC(=S)Nc1ccc2nc3n(c(=O)c2c1)CCCCC3	·	·	–	·	·
Cc1nc(Cl)c(C(=O)NC(=O)NCc2ccccc2)c(C)c1Cl	·	·	–	·	·
CCOc1ccc2nc(NC(=O)C3CCCN(S(=O)(=O)c4cccs4)C3)sc2c1 (centres undefined)	–	–	–	–	63
COc1ccc(CN=C(Nc2ccccc2)SC2CC(=O)N(C)C2=O)cc1 (centres undefined)	·	·	–	·	·
Cc1cc(N2CCC(C(=O)Nc3ccc(F)cc3)CC2)nc(-c2ccccc2)n1	–	–	–	–	89
c1ccc(-c2nc(N3CCCCCC3)nc(-n3ccnc3)n2)cc1	·	·	·	–	98
CCn1c2ccccc2c2cc(NC(=O)c3ccco3)ccc21	–	–	–	–	87
COc1cccc(-c2nc(-c3ccccc3)no2)c1	–	–	–	–	99
COC(=O)c1ccc(NC(=O)CN2CCN(c3ccc(Cl)cc3)CC2)cc1	–	–	–	–	–
CC(C)(C)c1ccc(OCCNC(=S)NC(=O)c2cccnc2)cc1	·	·	–	·	·
SMILES	CD11b adhes enh	Mac1 fbg inh	Phagocytosis inh	Ecoli WT expand	tolC growth inh
CCN(c1ccccc1)S(=O)(=O)c1ccc(Cl)c(NC(=O)CSc2nncs2)c1	·	·	–	·	·
COCc1nnc(NC(=O)c2ccc(S(=O)(=O)N(C)C3CCCCC3)cc2)o1	–	–	–	–	95
Cn1cnnc1SCC(=O)Nc1ccccc1	·	·	·	–	–
Cc1ccc(S(=O)(=O)N(Cc2ccccc2)Cc2ccco2)cc1	–	–	–	–	64
CCCCCCCCCCCCCCCC[n+]1ccc(/C=N/O)cc1	·	·	–	·	·
COc1ccc(N=C2C(=O)N3c4c(cccc42)C(C)=CC3(C)C)cc1	–	–	–	·	·
O=C(Nc1ccc(F)cc1)N1CCC(c2nc3c(nnn3Cc3cccc(Cl)c3)c(=O)[nH]2)CC1	–	–	–	–	100
COC(=O)c1sc(N2C(=O)C(O)=C(C(=O)c3ccc(C)o3)C2c2ccc(F)cc2)nc1C (centres undefined)	–	–	–	–	65
Clc1ccc(OCCn2ccnc2)c2ccccc12	–	–	–	64.0	100.0
Cn1cccc1Cc1nnc(SCC(=O)Nc2ccc(Cl)cc2)n1-c1ccc(F)cc1	–	–	–	–	71
CC(=O)NCc1nc2ccccc2n1Cc1ccccc1C	–	–	–	–	–
C=CCn1c(COc2ccccc2F)nnc1SCCN1C(=O)c2ccccc2C1=O	–	–	–	·	·
CCCCCCOC(=O)C(C#N)c1nc2ccccc2nc1N1CCN(C)CC1 (centres undefined)	–	–	–	–	100
Oc1ccc(Cl)cc1CNc1ccc(Br)cn1	–	–	–	–	–
COc1ccccc1Oc1ccc(S(=O)(=O)NCc2ccccn2)cc1	–	68	–	–	–
CCN1/C(=C/c2ccc3ccccc3[n+]2CC)C=Cc2ccccc21	–	94.1	–	57.0	·
COc1cc(OC)c(OC)cc1/C=C/C(=O)c1ccc(NS(=O)(=O)c2ccc(C)cc2)cc1	·	·	–	·	·
COc1cc(/C=C2\C(=O)ON=C2c2ccccc2)cc(OC)c1OC	·	·	·	–	·
